Data on one compound can be found in ChEMBL document CHEMBL4342471, “Discovery of Thieno[2,3-d]pyrimidine-Based Hydroxamic Acid Derivatives as Bromodomain-Containing Protein 4/Histone Deacetylase Dual Inhibitors Induce Autophagic Cell Death in Colorectal Carcinoma Cells” (J Med Chem, 2020).

Structures are written as SMILES. The source made the active and inactive calls. The rule behind the calls is not given here.

Data set [1] can be described thus: Oral bioavailability in Sprague-Dawley rat at 30 mg/kg measured up to 1440 mins by UPLC-QTOF/MS analysis. In kind it is ADME, organism-based. As to conditions: in vivo.
In data set [2] the test system is Mus musculus. Nature of the data set: Induction of autophagy in BALB/cAnNCrl mouse xenografted with human HCT116 cells assessed as increase in LC3-II level in tumor tissue at 15 to 30 mg/kg, po administered on day 1 to day 19 measured on day 19 by immunohistochemical analysis. In kind it is functional, organism-based. In outline:
(§1)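 HCT-116 xenograft mice were dosed orally at 15 or 30 mg/kg, or 30 mg/kg for reference agents, for 19 days, with vehicle or saline controls. Tumor sections were stained for Ki-67, c-Myc, Ac-H3, BRD4, LC3-II, LIFR and p-STAT3 by immunohistochemistry, and TUNEL staining was used as the apoptosis marker.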

Data set [3] relates to HCT-116. The data set is described as follows: Induction of apoptosis in human HCT116 cells assessed as apoptotic cells at 0.2 uM by Annexin-V FITC/propidium iodide staining-based flow cytometry (reference value: 6.3 +/- 0.4 %). In kind it is functional.
The species named for data set [4] is Homo sapiens. The data set is described as follows: Inhibition of BRD4/HDAC in human HCT116 cells assessed as inhibition of IL6-JAK-STAT3 signaling pathway by measuring decrease in OSMR expression at 0.5 uM after 24 hrs by Western blot analysis. In kind it is cell-based. Put shortly:
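HCT-116 cells treated 24 h with 0.5 µM, 5.0 µM or 10 µM test agent depending on compound; OSMR, LIFR and downstream pathway proteins detected by western blot.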
For orientation: In western blotting, separated proteins are transferred to a membrane and probed.

Data set [5] concerns NCM460. The data set is described as follows: Cytotoxicity against human NCM460 cells. Type of data set: cell-based. In outline:
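Antiproliferative IC50 values were measured by MTT assay across a panel of colorectal carcinoma cell lines and normal colorectal epithelial cells.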

For data set [6], the system named is HCT-116. The data set is described as follows: Induction of apoptotic cell death in human HCT116 cells assessed as change in nuclear morphology at 0.2 to 0.5 uM after 12 hrs by Hoechst 33258 staining based fluorescence microscopy analysis. Type of data set: functional. Put shortly:
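Nuclear morphology was examined by Hoechst 33258 staining in HCT-116 cells after treatment at 0.2 or 0.5 μM.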

The target in data set [7] is Histone deacetylase 1 (Homo sapiens, UniProt Q13547). The data set is described as follows: Inhibition of HDAC1 (unknown origin) using biotinylated histone H3 KAc peptide (1 to 21 residues) as substrate by HTRF assay. A general note: TR-FRET usually uses a lanthanide donor and a delayed reading to cut background.
Sequence of Histone deacetylase 1 (Q13547 whole entry, the tested form may be a part): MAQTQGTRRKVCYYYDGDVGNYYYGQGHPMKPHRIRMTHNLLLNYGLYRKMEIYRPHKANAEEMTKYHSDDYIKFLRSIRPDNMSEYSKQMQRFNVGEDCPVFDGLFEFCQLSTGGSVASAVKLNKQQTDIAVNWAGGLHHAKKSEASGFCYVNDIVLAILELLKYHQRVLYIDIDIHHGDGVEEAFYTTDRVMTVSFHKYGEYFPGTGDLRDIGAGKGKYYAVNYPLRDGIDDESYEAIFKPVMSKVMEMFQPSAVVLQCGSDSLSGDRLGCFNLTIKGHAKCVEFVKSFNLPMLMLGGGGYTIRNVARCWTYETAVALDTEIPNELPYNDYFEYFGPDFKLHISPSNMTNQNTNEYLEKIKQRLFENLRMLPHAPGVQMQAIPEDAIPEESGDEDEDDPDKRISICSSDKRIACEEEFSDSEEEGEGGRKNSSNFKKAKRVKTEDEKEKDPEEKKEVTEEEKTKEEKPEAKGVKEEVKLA
Data set [8] relates to DLD-1. Nature of the data set: Antiproliferative activity against human DLD1 cells assessed as reduction in cell viability measured after 24 to 48 hrs by MTT assay. In kind it is functional, cell-based. (In general: Tetrazolium dyes change colour on reduction, which living cells bring about.)
In data set [9] the test system is HCT-116. Nature of the data set: Antitumor activity against human HCT116 cells xenografted in BALB/cAnNCrl mouse assessed as reduction in tumor volume by measuring T/C ratio at 15 mg/kg, po administered on day 1 to day 19 relative to control. Type of data set: functional. Put shortly: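 HCT-116 xenografts in mice were given the test agent orally at 15 or 30 mg/kg, with a saline control group, over 19 days. Tumor volume was followed during treatment and tumors were weighed at the end. Body weight was monitored. Inhibition is expressed as treatment-to-control (T/C) ratio.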

The subject of data set [10] is Mus musculus. Nature of the data set: Increase in phosphorylated STAT3 expression in tumor tissue of BALB/cAnNCrl mouse xenografted with human HCT116 cells at 15 to 30 mg/kg, po administered on day 1 to day 19 measured on day 19 by immunohistochemical analysis. In kind it is functional, organism-based. In outline:
as §1

The target in data set [11] is T1, Protein deacetylase HDAC6 (Homo sapiens, UniProt Q9UBN7).
T1 sequence (Q9UBN7 whole entry): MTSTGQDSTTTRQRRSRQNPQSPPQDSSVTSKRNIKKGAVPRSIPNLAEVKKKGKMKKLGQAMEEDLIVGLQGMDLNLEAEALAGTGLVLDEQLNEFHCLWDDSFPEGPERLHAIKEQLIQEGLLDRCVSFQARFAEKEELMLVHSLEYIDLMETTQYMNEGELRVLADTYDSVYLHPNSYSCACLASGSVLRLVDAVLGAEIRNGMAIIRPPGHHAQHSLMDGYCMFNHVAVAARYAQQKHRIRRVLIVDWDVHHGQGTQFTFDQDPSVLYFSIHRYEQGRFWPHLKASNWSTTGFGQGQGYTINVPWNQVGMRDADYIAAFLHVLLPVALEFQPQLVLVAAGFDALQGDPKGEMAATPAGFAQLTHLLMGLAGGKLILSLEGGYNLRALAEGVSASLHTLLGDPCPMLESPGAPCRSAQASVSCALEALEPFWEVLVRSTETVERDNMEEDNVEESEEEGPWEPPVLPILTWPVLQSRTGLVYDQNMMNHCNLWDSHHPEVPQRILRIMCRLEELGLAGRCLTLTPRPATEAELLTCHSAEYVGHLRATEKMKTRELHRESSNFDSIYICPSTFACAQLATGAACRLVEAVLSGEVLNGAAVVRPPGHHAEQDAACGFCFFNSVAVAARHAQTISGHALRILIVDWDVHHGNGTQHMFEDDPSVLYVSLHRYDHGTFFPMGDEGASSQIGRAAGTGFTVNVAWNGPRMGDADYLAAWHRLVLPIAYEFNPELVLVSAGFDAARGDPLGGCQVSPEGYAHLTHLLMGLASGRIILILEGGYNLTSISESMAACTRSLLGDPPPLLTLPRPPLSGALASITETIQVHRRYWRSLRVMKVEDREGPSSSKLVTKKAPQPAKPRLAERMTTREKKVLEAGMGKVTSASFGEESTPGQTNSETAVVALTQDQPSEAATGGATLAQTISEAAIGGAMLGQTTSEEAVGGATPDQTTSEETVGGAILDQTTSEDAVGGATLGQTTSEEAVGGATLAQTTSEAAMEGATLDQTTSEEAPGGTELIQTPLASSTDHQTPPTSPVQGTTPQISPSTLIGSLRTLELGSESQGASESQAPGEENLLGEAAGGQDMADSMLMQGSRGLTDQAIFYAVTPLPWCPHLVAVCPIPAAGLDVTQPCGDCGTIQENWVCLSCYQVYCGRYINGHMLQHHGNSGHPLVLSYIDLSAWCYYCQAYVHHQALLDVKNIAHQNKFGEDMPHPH
Nature of the data set: Inhibition of HDAC6 (unknown origin) using biotinylated histone H3 KAc peptide (1 to 21 residues) as substrate by HTRF assay.

The subject of data set [12] is HCT-116. Nature of the data set: Induction of apoptosis in human HCT116 cells assessed as late apoptotic cells at 0.2 uM by Annexin-V FITC/propidium iodide staining-based flow cytometry (reference value: 3.51 %). Type of data set: functional.
For data set [13], the target named is Histone deacetylase 3 (Homo sapiens, UniProt O15379). Nature of the data set: Inhibition of HDAC3 (unknown origin) using biotinylated histone H3 KAc peptide (1 to 21 residues) as substrate by HTRF assay.
Sequence of Histone deacetylase 3 (O15379 whole entry, the tested form may be a part): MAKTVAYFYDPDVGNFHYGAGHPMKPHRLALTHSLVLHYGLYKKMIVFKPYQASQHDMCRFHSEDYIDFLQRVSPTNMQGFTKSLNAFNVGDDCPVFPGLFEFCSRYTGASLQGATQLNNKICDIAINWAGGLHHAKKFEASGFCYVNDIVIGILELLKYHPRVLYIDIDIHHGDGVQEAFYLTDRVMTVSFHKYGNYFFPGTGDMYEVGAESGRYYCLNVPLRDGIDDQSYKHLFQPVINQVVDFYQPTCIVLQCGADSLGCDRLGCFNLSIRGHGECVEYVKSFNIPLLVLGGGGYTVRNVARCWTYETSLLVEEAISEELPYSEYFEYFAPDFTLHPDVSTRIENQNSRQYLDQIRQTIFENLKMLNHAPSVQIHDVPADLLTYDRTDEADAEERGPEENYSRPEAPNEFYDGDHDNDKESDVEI
Data set [14] relates to HCT-116. Nature of the data set: Induction of apoptosis in human HCT116 cells assessed as viable cells at 0.2 uM by Annexin-V FITC/propidium iodide staining-based flow cytometry (reference value: 93.4 %). Type of data set: functional. As to conditions: read-out: Activity.
Data set [15] is filed under the species Homo sapiens. The data set is described as follows: Inhibition of BRD4/HDAC in human HCT116 cells assessed as increase in PARP cleavage at 0.2 to 0.5 uM measured after 24 hrs by Western blot analysis. Type of data set: cell-based.
Data set [16] deals with HCT-116. Nature of the data set: Induction of cell cycle arrest in human HCT116 cells assessed as cell accumulation at sub-G1 phase at 0.2 to 0.5 uM by flow cytometry. In kind it is functional, cell-based. In outline:
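HCT-116 cells treated at 0.2 or 0.5 μM were analysed for cell cycle by flow cytometry, with the sub-G1 population scored.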

What is called bioavailability is dose-corrected exposure relative to a reference, in per cent. The low end stands for poor availability, the high end for good availability. For orientation: IC50 means the concentration that inhibits the measured activity by half. A word on the T/C: it is the result in the treated group divided by that in the control group, in per cent. Take `Cc1cc(-c2nc3sc4c(c3c(=O)[nH]2)CCN(C)C4)cc(C)c1OCCCCCC(=O)NO`: the bioavailability in data set [1] is 40.5%. Also, the outcome in [2], in data set [6] and in data set [16] was Active. Further, the Activity in data set [3] was 33.2%; in data set [5] it was “Non-Toxic”; in [12] it was 23%. Besides, the inhibition entry in data set [4] and in data set [15] was “Active” in each case. Further, the IC50 in [7] worked out at 46 nM; in data set [8], 2110 nM; in data set [11], 73 nM; in data set [13] it was 75 nM. In addition, the T/C in data set [9] is reported as 42.7%. In addition, the result in data set [10] was inactive. In addition, the viability at 0.2 µM in data set [14] was 61.7%.
